pEC50: −log10 of the molar value.
Columns and labels:
[1] = Partition coefficient (logP); assay type: physicochemical; details: octanol/water
Procedure, shortened: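 Apparent partition coefficient (log Papp) measured as distribution between 1-octanol and potassium phosphate buffer (0.02 M, pH 7.2) by an adapted shake-flask method.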

[2] = test system: MT4; experiment: Tested for anti-HIV -1 Activity in MT-4 cell culture; assay type: functional, cell-based; details: Homo sapiens
Procedure, shortened: (§1)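 HIV-1 replication assayed in human T4 lymphoblastoid CEM-SS or MT-4 cells, or thymidine kinase-deficient CEM (CEM/TK−) cells. EC50 is the concentration that inhibits HIV-1 replication by 50%. Values are averages of at least three separate experiments, with variation below ±10%.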

[3] = test system: CCRF-CEM; experiment: Tested for cytotoxic concentration in CEM-SS cell culture; assay type: functional; details: Homo sapiens
Procedure, shortened: (§2)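 Viability of uninfected CEM-SS, MT-4 or CEM/TK− cells measured. CC50 is the concentration that reduces viability by 50%. Values are averages of at least three separate experiments, with variation below ±10%.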

[4] = test system: CCRF-CEM; experiment: Tested for cytotoxic concentration in CEM/TK- cell culture; assay type: functional; details: Homo sapiens; procedure, shortened: as §2
[5] = test system: MT4; experiment: Tested for cytotoxic concentration in MT-4 cell culture; assay type: functional; details: Homo sapiens; procedure, shortened: as §2
[6] = test system: CCRF-CEM; experiment: Tested for anti-HIV -1 Activity in CEM/TK- cell culture; assay type: functional, cell-based; details: Homo sapiens; procedure, shortened: as §1
[7] = test system: CCRF-CEM; experiment: Tested for anti-HIV -1 Activity in CEM-SS cell culture; assay type: functional, cell-based; details: Homo sapiens; procedure, shortened: as §1
[8] = test system: CCRF-CEM; experiment: Tested for cytotoxic concentration in CEM-SS cell culture,(Human); assay type: functional; procedure, shortened: as §2
[9] = test system: MT4; experiment: Tested for cytotoxic concentration in MT-4 cell culture,(Human); assay type: functional; procedure, shortened: as §2
[10] = test system: MT4; experiment: Tested for anti-HIV -1 Activity in MT-4 cell culture,(Human); assay type: functional, cell-based; procedure, shortened: as §1
[11] = test system: CCRF-CEM; experiment: Tested for anti-HIV -1 Activity in CEM/TK- cell culture,(Human); assay type: functional, cell-based; procedure, shortened: as §1
[12] = test system: CCRF-CEM; experiment: Tested for cytotoxic concentration in CEM/TK- cell culture,(Human); assay type: functional; procedure, shortened: as §2
[13] = test system: CCRF-CEM; experiment: Tested for anti-HIV -1 Activity in CEM-SS cell culture,(Human); assay type: functional, cell-based; procedure, shortened: as §1
[14] = test system: CCRF-CEM; experiment: Tested for anti-HIV -1 activity in CEM/TK- cell culture; assay type: functional, cell-based; details: Homo sapiens; procedure, shortened: as §1
[15] = test system: CCRF-CEM; experiment: Tested for cytotoxic activity in CEM/TK- cell culture; assay type: functional; details: Homo sapiens; procedure, shortened: as §2
[16] = test system: CCRF-CEM; experiment: Tested for cytotoxic activity in CEM-SS cell culture; assay type: functional; details: Homo sapiens; procedure, shortened: as §2
[17] = test system: MT4; experiment: Tested for anti-HIV -1 activity in MT-4 cell culture; assay type: functional, cell-based; details: Homo sapiens; procedure, shortened: as §1
[18] = test system: CCRF-CEM; experiment: Tested for anti-HIV -1 activity in CEM-SS cell culture; assay type: functional, cell-based; details: Homo sapiens; procedure, shortened: as §1
[19] = test system: MT4; experiment: Tested for cytotoxic activity in MT-4 cell culture; assay type: functional; details: Homo sapiens; procedure, shortened: as §2

SMILES	logP ([1]; read-out: logP)	pEC50 [2]	CC50 [3] [nM]	CC50 [4] [nM]	CC50 [5] [nM]	pEC50 [6]	pEC50 [7]	further results
COC(=O)[C@H](Cc1ccc(OP(=O)(OCCSC(=O)C(C)(C)C)OCC2OC(n3cc(C)c(=O)[nH]c3=O)CC2N=[N+]=[N-])cc1)NC(=O)OC(C)(C)C (some centres undefined)	3.48	7.48	> 10000	> 10000	> 10000	5.64	9.00	–
Cc1cn(C2CC(N=[N+]=[N-])C(COP(=O)(OCCSC(=O)C(C)(C)C)OCCSC(=O)C(C)(C)C)O2)c(=O)[nH]c1=O (centres undefined)	3.73	–	> 10000	> 10000	> 10000	6.35	7.82	–
Cc1cn(C2CC(N=[N+]=[N-])C(COP(=O)(OCCSC(=O)C(C)(C)C)Oc3ccc(C[C@H](N)C(=O)O)cc3)O2)c(=O)[nH]c1=O (some centres undefined)	0.24	–	–	–	–	–	–	CC50 [8]: > 100000 nM; CC50 [9]: > 10000 nM; pEC50 [10]: 7.12; pEC50 [11]: 4.54; CC50 [12]: > 100000 nM; pEC50 [13]: 8.22
Cc1cn([C@H]2C[C@H](N=[N+]=[N-])[C@@H](CO)O2)c(=O)[nH]c1=O [ZIDOVUDINE]	0.06	7.82	> 1000	> 100000	> 1000	< 4.00	8.52	–
Cc1cn(C2CC(N=[N+]=[N-])C(COP(=O)(OCCSC(=O)C(C)(C)C)Oc3ccc(C[C@H](N)C(=O)OC(C)(C)C)cc3)O2)c(=O)[nH]c1=O (some centres undefined)	2.9	7.38	> 10000	> 10000	> 10000	5.57	8.40	–
COC(=O)[C@@H](N)Cc1ccc(OP(=O)(OCCSC(=O)C(C)(C)C)OCC2OC(n3cc(C)c(=O)[nH]c3=O)CC2N=[N+]=[N-])cc1 (some centres undefined)	–	–	–	–	–	–	–	logP [1]: 2.25; pEC50 [14]: 5.74; CC50 [15]: > 100000 nM; CC50 [16]: > 100000 nM; pEC50 [17]: 7.43; pEC50 [18]: 8.70; CC50 [19]: > 10000 nM
Cc1cn([C@H]2C[C@H](N=[N+]=[N-])[C@@H](COP(=O)(OCCSC(=O)C(C)(C)C)Oc3ccccc3)O2)c(=O)[nH]c1=O (some centres undefined)	–	–	–	–	–	–	–	logP [1]: 3.46; CC50 [9]: > 10000 nM; pEC50 [10]: 7.15; pEC50 [11]: 5.46; CC50 [12]: > 10000 nM; pEC50 [13]: 8.70
Cc1cn(C2CC(N=[N+]=[N-])C(COP(=O)(OCCSC(=O)C(C)(C)C)Oc3ccc(C[C@H](NC(=O)OC(C)(C)C)C(=O)OC(C)(C)C)cc3)O2)c(=O)[nH]c1=O (some centres undefined)	4.29	6.60	> 1000	> 1000	> 1000	6.05	7.47	–
